Test results published in ChEMBL document CHEMBL5303300, “EUbOPEN Chemogenomics Library - Multiplex” (2023).
Where “and” joins values, the source holds several entries; their conditions need not be identical. Identical values can stand only once.

Columns and labels:
U2OS = test: Multiplex assay against U2OS; assay type: toxicity, cell-based; conditions: human, number of replicates 2
Summary of the method: (§1)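 With compound added, live cells were imaged on a CQ1 microscope at 37°C and 5% CO2; staining with Hoechst33342, BioTracker Green Microtubule Cytoskeleton Dye, MitoTracker Red and Annexin V Alexa Fluor 680 had been done at seeding. The CellPathfinder machine-learning gating scheme split cells into Hoechst high-intensity objects or normal cells, normal cells into healthy, pyknosed or fragmented nuclei, and pyknosed cells into mitotic or apoptotic. The tubulin, mitochondrial-mass and membrane-permeability phenotypes are per cents of healthy-nucleus cells.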

Fibroblast = test: Multiplex assay against human fibroblast; assay type: toxicity, cell-based; conditions: number of replicates 2; summary of the method: as §1
[1] = 12 h, 1 µM, compound concentration 1 uM
[2] = 12 h, 10 µM, compound concentration 10 uM
[3] = 24 h, 1 µM, compound concentration 1 uM
[4] = 24 h, 10 µM, compound concentration 10 uM
[5] = 48 h, 1 µM, compound concentration 1 uM
[6] = 48 h, 10 µM, compound concentration 10 uM

## COc1c(OCCCN2CCOCC2)ccc2c1N=C(NC(=O)c1cnc(N)nc1)N1CCN=C21 [COPANLISIB]
U2OS; [1]
  Population Apoptotic (%): 100% and 76%
  Population Healthy Nuclei (%): 60% and 87%
  Population Hoechst High Intensity Objects (%): 0%
  Population Membrane Permeable-Phenotype (%): 0% and 2%
  Population Mitochondria Different-Phenotype (%): 0%
  Population Mitotic Cells (%): 0% and 23%
  Population Normal (%): 100%
  Population Pyknosed Nuclei (%): 4% and 7%
  Population Tubulin-Different-Phenotype (%): 93% and 90%
U2OS; [2]
  Population Apoptotic (%): 100% and 76%
  Population Healthy Nuclei (%): 32% and 80%
  Population Hoechst High Intensity Objects (%): 0%
  Population Mitochondria Different-Phenotype (%): 10% and 1%
  Population Mitotic Cells (%): 0% and 24%
  Population Normal (%): 100%
  Population Pyknosed Nuclei (%): 16% and 15%
  Population Tubulin-Different-Phenotype (%): 80%
U2OS; [3]
  Population Apoptotic (%): 100% and 70%
  Population Healthy Nuclei (%): 56% and 86%
  Population Hoechst High Intensity Objects (%): 0%
  Population Membrane Permeable-Phenotype (%): 0% and 2%
  Population Mitochondria Different-Phenotype (%): 0% and 1%
  Population Normal (%): 100%
  Population Pyknosed Nuclei (%): 8% and 10%
  Population Tubulin-Different-Phenotype (%): 100% and 89%
U2OS; [4]
  Population Apoptotic (%): 50% and 64%
  Population Hoechst High Intensity Objects (%): 2% and 0%
  Population Mitotic Cells (%): 50% and 35%
  Population Normal (%): 97% and 100%
  Population Pyknosed Nuclei (%): 22%
  Population Tubulin-Different-Phenotype (%): 75% and 84%
U2OS; [5]
  Population Apoptotic (%): 80% and 72%
  Population Healthy Nuclei (%): 41% and 88%
  Population Hoechst High Intensity Objects (%): 4% and 0%
  Population Membrane Permeable-Phenotype (%): 0% and 2%
  Population Mitochondria Different-Phenotype (%): 0% and 1%
  Population Mitotic Cells (%): 20% and 27%
  Population Normal (%): 96% and 99%
  Population Pyknosed Nuclei (%): 20% and 8%
  Population Tubulin-Different-Phenotype (%): 100% and 95%
U2OS; [6]
  Population Apoptotic (%): 92% and 79%
  Population Hoechst High Intensity Objects (%): 0% and 1%
  Population Mitochondria Different-Phenotype (%): 0% and 3%
  Population Mitotic Cells (%): 7% and 20%
  Population Normal (%): 100% and 98%
  Population Pyknosed Nuclei (%): 34% and 35%
Fibroblast; [1]
  Population Apoptotic (%): 39% and 50%
  Population Fragmented Nuclei (%): 8% and 10%
  Population Healthy Nuclei (%): 65% and 63%
  Population Hoechst High Intensity Objects (%): 0%
  Population Membrane Permeable-Phenotype (%): 1% and 7%
  Population Mitochondria Different-Phenotype (%): 0% and 3%
  Population Mitotic Cells (%): 60% and 50%
  Population Normal (%): 100%
  Population Pyknosed Nuclei (%): 26%
  Population Tubulin-Different-Phenotype (%): 1% and 7%
  Total Cell Count: 157 and 180
Fibroblast; [2]
  Population Apoptotic (%): 52% and 45%
  Population Fragmented Nuclei (%): 10% and 13%
  Population Healthy Nuclei (%): 77% and 74%
  Population Hoechst High Intensity Objects (%): 0%
  Population Membrane Permeable-Phenotype (%): 7% and 2%
  Population Mitochondria Different-Phenotype (%): 3% and 2%
  Population Mitotic Cells (%): 47% and 54%
  Population Normal (%): 100%
  Population Pyknosed Nuclei (%): 12% and 11%
  Total Cell Count: 149 and 188
Fibroblast; [3]
  Population Apoptotic (%): 48% and 57%
  Population Fragmented Nuclei (%): 14% and 8%
  Population Healthy Nuclei (%): 60% and 71%
  Population Hoechst High Intensity Objects (%): 0%
  Population Membrane Permeable-Phenotype (%): 2% and 5%
  Population Mitochondria Different-Phenotype (%): 1% and 2%
  Population Mitotic Cells (%): 51% and 42%
  Population Normal (%): 100%
  Population Pyknosed Nuclei (%): 25% and 20%
  Population Tubulin-Different-Phenotype (%): 2% and 5%
  Total Cell Count: 155 and 165
Fibroblast; [4]
  Population Apoptotic (%): 76% and 60%
  Population Fragmented Nuclei (%): 18% and 16%
  Population Healthy Nuclei (%): 63% and 72%
  Population Hoechst High Intensity Objects (%): 0%
  Population Membrane Permeable-Phenotype (%): 3% and 0%
  Population Mitochondria Different-Phenotype (%): 2% and 1%
  Population Mitotic Cells (%): 23% and 39%
  Population Normal (%): 100%
  Population Pyknosed Nuclei (%): 17% and 11%
  Population Tubulin-Different-Phenotype (%): 9% and 2%
